Test results published in ChEMBL document CHEMBL1121916, “Structure-activity relationships in dihydropteroate synthase inhibition by sulfanilamides. Comparison with the antibacterial activity” (J Med Chem, 1981).

Assays:
[1] = Inhibition of Escherichia coli (K12J53) Dihydopteroate synthase.
Summary of the method: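 Ammonium sulfate fraction (30–70%) from alumina-disrupted E. coli K12J53 grown on brain-heart infusion agar at 37 °C; it contains both pyrophosphokinase and synthase. Read-out was [14C]dihydropteroate. The 50% inhibitory concentration came from 1/dpm vs. concentration plots, divided by p-aminobenzoate concentration (EII50).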

[2] = system: Escherichia coli; experiment: In vitro inhibition of Escherichia coli (K12J53) growth.
[3] = PKa value was measured; format: physicochemical

Row | SMILES | EII50 [1] | GII50 [2] | pKa [3]
1 | Cn1ccs/c1=N\S(=O)(=O)c1ccc(N)cc1 | 13.4 | > 10000 | –
2 | NC(=O)NS(=O)(=O)c1ccc(N)cc1 [SULFACARBAMIDE] | 8.4 | – | 5.42
3 | CN(c1ccccn1)S(=O)(=O)c1ccc(N)cc1 | 30 | 40000 | –
4 | Nc1ccc(S(=O)(=O)Nc2nccs2)cc1 [SULFATHIAZOLE] | 0.9 | – | 7.23
5 | Cc1cc(C)nc(NS(=O)(=O)c2ccc(N)cc2)n1 [SULFAMETHAZINE] | 1.92 | – | 7.51
6 | CNS(=O)(=O)c1ccc(N)cc1 | 32.4 | 60000 | 10.8
7 | Nc1ccc(S(N)(=O)=O)cc1 | 25 | – | –
8 | N=C(N)NS(=O)(=O)c1ccc(N)cc1 | 10.2 | – | –
9 | Cn1cccc/c1=N/S(=O)(=O)c1ccc(N)cc1 | 8 | 30000 | –
10 | Nc1ccc(S(=O)(=O)NC(=O)c2ccccc2)cc1 [SULFABENZAMIDE] | 5.2 | – | 4.57
11 | COc1cc(NS(=O)(=O)c2ccc(N)cc2)nc(OC)n1 [SULFADIMETHOXINE] | 0.85 | – | 5.98
12 | Cc1nnc(NS(=O)(=O)c2ccc(N)cc2)s1 [SULFAMETHIZOLE] | 0.4 | – | 5.22
13 | CN(c1ncccn1)S(=O)(=O)c1ccc(N)cc1 | 9.2 | 10000 | –
14 | Cc1cc(C)nc(N(C)S(=O)(=O)c2ccc(N)cc2)n1 | 10.8 | – | –
15 | Nc1ccc(S(=O)(=O)Nc2ccccn2)cc1 [SULFAPYRIDINE] | 4.2 | – | 8.56
16 | CN(c1nccs1)S(=O)(=O)c1ccc(N)cc1 | 35.4 | > 10000 | –
17 | N#CNS(=O)(=O)c1ccc(N)cc1 | 8 | > 50000 | 2.92
18 | CC(=O)NS(=O)(=O)c1ccc(N)cc1 [SULFACETAMIDE] | 4.44 | – | 5.38
19 | Cn1cccn/c1=N\S(=O)(=O)c1ccc(N)cc1 | 31.2 | > 100000 | –
20 | CN(C)S(=O)(=O)c1ccc(N)cc1 | 82 | > 35000 | –
21 | Cc1cc(C)n(C)/c(=N/S(=O)(=O)c2ccc(N)cc2)n1 | 26 | 52000 | –
22 | Nc1ccc(S(=O)(=O)Nc2ncccn2)cc1 | 2.56 | – | –
